# From ChEMBL document CHEMBL1165943, “Design and synthesis of new anticancer pyrimidines with multiple-kinase inhibitory effect” (Bioorg Med Chem, 2010)
# Tests used:
# KM12 [1] = assay: Cytotoxicity against human KM12 cells assessed as cell growth at 10 uM after 48 hrs by sulforhodamine B assay; assay type: functional; details: KM12, 48 h, read-out: Activity
# OVCAR-3 [2] = assay: Cytotoxicity against human OVCAR-3 cells assessed as cell growth at 100 nM after 48 hrs by sulforhodamine B assay; assay type: functional; details: OVCAR-3, 48 h, read-out: Activity
# NCI-H322M [3] = assay: Cytotoxicity against human NCI-H322M cells assessed as cell growth at 1 uM after 48 hrs by sulforhodamine B assay; assay type: functional; details: read-out: Activity
# M14 = assay: Cytotoxicity against human M14 cells assessed as cell growth at 0.001 uM after 48 hrs by sulforhodamine B assay; assay type: functional; details: M14, 48 h, read-out: Activity
# DU-145 [4] = assay: Cytotoxicity against human DU145 cells assessed as cell growth at 10 uM after 48 hrs by sulforhodamine B assay; assay type: functional; details: DU-145, 48 h, read-out: Activity
# KM12 [5] = assay: Cytotoxicity against human KM12 cells assessed as cell growth at 1 uM after 48 hrs by sulforhodamine B assay; assay type: functional; details: KM12, 48 h, read-out: Activity
# SF-539 [6] = assay: Cytotoxicity against human SF539 cells assessed as cell growth at 0.001 uM after 48 hrs by sulforhodamine B assay; assay type: functional; details: SF-539, 48 h, read-out: Activity
# SK-OV-3 = assay: Cytotoxicity against human SKOV3 cells assessed as cell growth at 0.01 uM after 48 hrs by sulforhodamine B assay; assay type: functional; details: SK-OV-3, 48 h, read-out: Activity
# SF-539 [7] = assay: Growth inhibition of human SF539 cells after 48 hrs by sulforhodamine B assay; assay type: functional, cell-based; details: for CC50: read-out: LC50 (the source's name)
# In short: (§1)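 Cells grown in RPMI 1640 with 5% FBS and 2 mM L-glutamine, seeded at 5,000–40,000 cells/well according to doubling time. After 24 h, time-zero plates are TCA-fixed. Five concentrations (10-fold or ½log dilutions, DMSO stocks) are applied for 48 h at 37 °C, 5% CO₂. Cells are TCA-fixed, SRB-stained and read at 515 nm. IC₅₀ is taken from [(Ti−Tz)/(C−Tz)]×100 = 50.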
# HOP-62 = assay: Cytotoxicity against human HOP62 cells assessed as cell growth at 1 uM after 48 hrs by sulforhodamine B assay; assay type: functional; details: HOP-62, 48 h, read-out: Activity
# ACHN = assay: Growth inhibition of human ACHN cells after 48 hrs by sulforhodamine B assay; assay type: functional, cell-based
# In short: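 Five-dose SRB assay. Cells in RPMI 1640 with 5% FBS and 2 mM L-glutamine were seeded at 5,000–40,000 cells/well, with a TCA-fixed time-zero plate (Tz) taken at 24 h. Compound stocks were in DMSO, serially diluted 10-fold or ½-log to five concentrations, and incubated 48 h at 37 °C. Plates were stained with SRB and read at 515 nm. IC₅₀ was taken where [(Ti−Tz)/(C−Tz)]×100 = 50.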
# MDA-MB-231 = assay: Growth inhibition of human MDA-MB-231 cells after 48 hrs by sulforhodamine B assay; assay type: functional, cell-based; details: MDA-MB-231, 48 h; in short: as §1
# DU-145 [8] = assay: Cytotoxicity against human DU145 cells assessed as cell growth at 1 uM after 48 hrs by sulforhodamine B assay; assay type: functional; details: DU-145, 48 h, read-out: Activity
# HT-29 [9] = assay: Cytotoxicity against human HT-29 cells assessed as cell growth at 10 uM after 48 hrs by sulforhodamine B assay; assay type: functional; details: HT-29, 48 h, read-out: Activity
# K562 = assay: Cytotoxicity against human K562 cells assessed as cell growth at 0.001 uM after 48 hrs by sulforhodamine B assay; assay type: functional; details: K562, 48 h, read-out: Activity
# NCI-H322M [10] = assay: Cytotoxicity against human NCI-H322M cells assessed as cell growth at 100 nM after 48 hrs by sulforhodamine B assay; assay type: functional; details: read-out: Activity
# MDA-MB-468 [11] = assay: Cytotoxicity against human MDA-MB-468 cells assessed as cell growth at 10 uM after 48 hrs by sulforhodamine B assay; assay type: functional; details: MDA-MB-468, 48 h, read-out: Activity
# MDA-MB-468 [12] = assay: Cytotoxicity against human MDA-MB-468 cells assessed as cell growth at 0.01 uM after 48 hrs by sulforhodamine B assay; assay type: functional; details: MDA-MB-468, 48 h, read-out: Activity
# Malme-3M [13] = assay: Cytotoxicity against human MALME-3M cells assessed as cell growth at 0.01 uM after 48 hrs by sulforhodamine B assay; assay type: functional; details: read-out: Activity
# OVCAR-3 [14] = assay: Cytotoxicity against human OVCAR-3 cells assessed as cell growth at 0.01 uM after 48 hrs by sulforhodamine B assay; assay type: functional; details: OVCAR-3, 48 h, read-out: Activity
# NCI-H23 = assay: Cytotoxicity against human NCI-H23 cells assessed as cell growth at 0.01 uM after 48 hrs by sulforhodamine B assay; assay type: functional; details: NCI-H23, 48 h, read-out: Activity
# T47D = assay: Cytotoxicity against human T47D cells assessed as cell growth at 0.001 uM after 48 hrs by sulforhodamine B assay; assay type: functional; details: read-out: Activity
# HCT-15 = assay: Cytotoxicity against human HCT15 cells assessed as cell growth at 10 uM after 48 hrs by sulforhodamine B assay; assay type: functional; details: HCT-15, 48 h, read-out: Activity
# A549 = assay: Cytotoxicity against human A549 cells assessed as cell growth at 100 nM after 48 hrs by sulforhodamine B assay; assay type: functional; details: A549, 48 h, read-out: Activity
# In short: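 Cells grown in RPMI 1640 with 5% FBS and 2 mM L-glutamine, seeded at 5,000–40,000 cells/well by doubling time. Time-zero plates TCA-fixed after 24 h. Five concentrations (10-fold or half-log dilutions from DMSO stock) added; 48 h at 37 °C, 5% CO2. Cold TCA fixation (final 10%, 60 min, 4 °C), 0.4% SRB stain, dye solubilized in 10 mM trizma base, A515.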
# LOX IMVI = assay: Cytotoxicity against human LOXIMVI cells assessed as cell growth at 0.001 uM after 48 hrs by sulforhodamine B assay; assay type: functional; details: read-out: Activity
# UACC-257 = assay: Cytotoxicity against human UACC257 cells assessed as cell growth at 1 uM after 48 hrs by sulforhodamine B assay; assay type: functional; details: UACC-257, 48 h, read-out: Activity
# HT-29 [15] = assay: Cytotoxicity against human HT-29 cells assessed as cell growth at 0.001 uM after 48 hrs by sulforhodamine B assay; assay type: functional; details: HT-29, 48 h, read-out: Activity
# DU-145 [16] = assay: Cytotoxicity against human DU145 cells assessed as cell growth at 0.01 uM after 48 hrs by sulforhodamine B assay; assay type: functional; details: DU-145, 48 h, read-out: Activity
# TK-10 = assay: Cytotoxicity against human TK10 cells assessed as cell growth at 100 nM after 48 hrs by sulforhodamine B assay; assay type: functional; details: TK-10, 48 h, read-out: Activity
# SNB-19 = assay: Cytotoxicity against human SNB19 cells assessed as cell growth at 100 nM after 48 hrs by sulforhodamine B assay; assay type: functional; details: SNB-19, 48 h, read-out: Activity
# Malme-3M [17] = assay: Cytotoxicity against human MALME-3M cells assessed as cell growth at 10 uM after 48 hrs by sulforhodamine B assay; assay type: functional; details: read-out: Activity
SMILES,growth at 10 µM (KM12 [1]),growth at 0.1 µM (OVCAR-3 [2]),growth at 1 µM (NCI-H322M [3]),growth at 0.001 µM (M14),growth at 10 µM (DU-145 [4]),growth at 1 µM (KM12 [5]),growth at 0.001 µM (SF-539 [6]),growth at 0.01 µM (SK-OV-3),"TGI (SF-539 [7]; Homo sapiens, SF-539, 48 h)","CC50 (SF-539 [7]; Homo sapiens, SF-539, 48 h)",growth at 1 µM (HOP-62),GI50 (ACHN),IC50 (ACHN),LC50 (50% lethal concentration) (ACHN),TGI (ACHN),IC50 (MDA-MB-231),LC50 (MDA-MB-231),TGI (MDA-MB-231),growth at 1 µM (DU-145 [8]),growth at 10 µM (HT-29 [9]),other results
CC(=O)c1ccccc1-c1ccc(-c2ccnc(NC(=O)Nc3cc(N4CCOCC4)cc(C(F)(F)F)c3)n2)cn1,82%,109%,88%,94%,59%,86%,97%,113%,> 100 µM,> 100 µM,21%,> 100 µM,6.89 µM,> 100 µM,> 100 µM,3.1 µM,> 100 µM,> 100 µM,19%,91%,IC50 (SF-539 [7]; sf-539): Not Active; growth at 0.001 µM (K562): 81%; growth at 0.1 µM (NCI-H322M [10]): 99%; growth at 10 µM (MDA-MB-468 [11]): 65%; growth at 0.01 µM (MDA-MB-468 [12]): 105%; growth at 0.01 µM (Malme-3M [13]): 103%; growth at 0.01 µM (OVCAR-3 [14]): 95%; growth at 0.01 µM (NCI-H23): 99%; growth at 0.001 µM (T47D): 106%; growth at 10 µM (HCT-15): 87%; growth at 0.1 µM (A549): 92%; growth at 0.001 µM (LOX IMVI): 104%; growth at 1 µM (UACC-257): 66%; growth at 0.001 µM (HT-29 [15]): 103%; growth at 0.01 µM (DU-145 [16]): 97%; growth at 0.1 µM (TK-10): 100%; growth at 0.1 µM (SNB-19): 95%; growth at 10 µM (Malme-3M [17]): 61%
CC(=O)Nc1cccc(-c2ccc(-c3ccnc(NC(=O)Nc4cc(C(F)(F)F)cc(C(F)(F)F)c4)n3)cn2)c1.Cl,100%,67%,12%,94%,-93%,-10%,97%,98%,18.9 µM,44.3 µM,27%,3.83 µM,3.83 µM,47.1 µM,15.5 µM,3.72 µM,62 µM,19.7 µM,38%,-64%,"GI50 (SF-539 [7]; Homo sapiens, SF-539, 48 h): 5.48 µM; IC50 (SF-539 [7]; Homo sapiens, SF-539, 48 h, read-out: IC50): 5.48 µM; GI50 (MDA-MB-231): 3.72 µM; growth at 0.001 µM (K562): 93%; growth at 0.1 µM (NCI-H322M [10]): 69%; growth at 10 µM (MDA-MB-468 [11]): 100%; growth at 0.01 µM (MDA-MB-468 [12]): 86%; growth at 0.01 µM (Malme-3M [13]): 88%; growth at 0.01 µM (OVCAR-3 [14]): 105%; growth at 0.01 µM (NCI-H23): 92%; growth at 0.001 µM (T47D): 89%; growth at 10 µM (HCT-15): -86%; growth at 0.1 µM (A549): 58%; growth at 0.001 µM (LOX IMVI): 95%; growth at 1 µM (UACC-257): -45%; growth at 0.001 µM (HT-29 [15]): 106%; growth at 0.01 µM (DU-145 [16]): 95%; growth at 0.1 µM (TK-10): 105%; growth at 0.1 µM (SNB-19): 90%; growth at 10 µM (Malme-3M [17]): -49%"
